Reference: ChEMBL document CHEMBL1137566 (J Med Chem, 2007)
pIC50, pKi: −log10 of the molar value. One block for each compound: values may come before it.

Columns and labels:
Coagulation factor X [1] = biological target: Coagulation factor X (Homo sapiens, UniProt P00742); experiment: Binding affinity to human F10a
Prothrombin = Prothrombin (Homo sapiens, UniProt P00734); experiment: Inhibition of human thrombin
Trypsin = Trypsin (Homo sapiens, UniProt P07477+P07478+P35030); experiment: Inhibition of human trypsin; type: protein assay
[2] = Clearance in dog at 0.4 mg/kg, iv and 0.2 mg/kg, po; type: ADME, organism-based, Canis lupus familiaris; details: in vivo
Method in brief: (§1)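 Dog pharmacokinetics from cassette (N-in-one) dosing of compounds as TFA salts: 0.4 mg/kg iv and 0.2 mg/kg po, n = 2 animals.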

[3] = Volume of distribution at steady state in dog at 0.4 mg/kg, iv and 0.2 mg/kg, po; type: ADME, organism-based, Canis lupus familiaris; details: in vivo, read-out: Vdss; method in brief: as §1
[4] = Half life in dog at 0.2 mg/kg, po; type: ADME, organism-based, Canis lupus familiaris; parameters: dose 0.2 mg/kg, route oral; details: in vivo; method in brief: as §1
[5] = Oral bioavailability in dog at 0.2 mg/kg, po; type: ADME, organism-based, Canis lupus familiaris; details: in vivo; method in brief: as §1
[6] = Apparent permeability across Caco-2 cells; type: ADME, cell-based; details: human
Oryctolagus cuniculus = species on record: Oryctolagus cuniculus; experiment: Inhibition of thrombus formation in rabbit arteriovenous shunt thrombosis model; type: functional, organism-based
Coagulation factor X [7] = biological target: T1, Coagulation factor X (Oryctolagus cuniculus, UniProt O19045); experiment: Binding affinity to rabbit F10a
T1 sequence (O19045 whole entry): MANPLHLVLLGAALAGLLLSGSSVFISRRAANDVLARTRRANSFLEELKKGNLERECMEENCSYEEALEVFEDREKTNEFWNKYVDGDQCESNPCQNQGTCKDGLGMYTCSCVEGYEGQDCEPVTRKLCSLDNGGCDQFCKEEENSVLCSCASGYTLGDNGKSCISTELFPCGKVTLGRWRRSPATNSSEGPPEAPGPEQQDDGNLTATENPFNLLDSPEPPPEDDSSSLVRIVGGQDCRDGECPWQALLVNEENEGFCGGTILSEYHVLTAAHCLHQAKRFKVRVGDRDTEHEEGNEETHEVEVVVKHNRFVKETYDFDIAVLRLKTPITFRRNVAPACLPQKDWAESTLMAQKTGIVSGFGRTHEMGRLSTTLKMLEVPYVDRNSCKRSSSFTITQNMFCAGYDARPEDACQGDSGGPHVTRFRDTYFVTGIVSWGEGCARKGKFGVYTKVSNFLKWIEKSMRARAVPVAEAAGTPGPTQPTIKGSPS

[8] = Half life in human liver microsomes; type: ADME, Microsome

Chain of Coagulation factor X (Homo sapiens, UniProt P00742) (P00742 41-179 limits assumed): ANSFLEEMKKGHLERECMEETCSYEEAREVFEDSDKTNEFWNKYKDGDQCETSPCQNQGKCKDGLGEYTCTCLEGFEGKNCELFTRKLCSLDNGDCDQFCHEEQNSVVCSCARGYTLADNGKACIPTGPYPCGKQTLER
Chain of Coagulation factor X (Homo sapiens, UniProt P00742) (P00742 235-488 limits assumed): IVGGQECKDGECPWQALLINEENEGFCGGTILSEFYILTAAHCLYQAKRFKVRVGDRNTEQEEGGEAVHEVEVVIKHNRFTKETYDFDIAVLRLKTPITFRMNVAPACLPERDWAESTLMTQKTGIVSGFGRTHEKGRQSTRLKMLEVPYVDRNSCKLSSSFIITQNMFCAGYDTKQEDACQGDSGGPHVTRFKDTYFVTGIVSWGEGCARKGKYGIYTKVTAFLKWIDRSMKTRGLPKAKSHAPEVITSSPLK

pKi (Coagulation factor X [1]): 9.74
pKi (Prothrombin): 6.48
Ki (Trypsin): > 3000 nM
SMILES: COc1ccc(-n2nc(C(F)(F)F)c3c2C(=O)N(c2ccc(-c4ccccc4CN4CC[C@@H](O)C4)cc2)CC3)cc1

pKi (Coagulation factor X [1]): 9.51
pKi (Prothrombin): 5.74
Ki (Trypsin): > 3000 nM
SMILES: COc1ccc(-n2nc(N(C)C)c3c2C(=O)N(c2ccc(-c4ccccc4CN4CC[C@@H](O)C4)cc2)CC3)cc1

pKi (Coagulation factor X [1]): 8.32
pKi (Prothrombin): 5.15
Ki (Trypsin): > 3000 nM
SMILES: CNC(=O)c1nn(-c2ccc(OC)cc2)c2c1CCN(c1ccc(-c3ccccc3CN3CC[C@@H](O)C3)cc1)C2=O

pKi (Coagulation factor X [1]): 8.77
pKi (Prothrombin): 4.96
Ki (Trypsin): > 3000 nM
SMILES: COc1ccc(-n2nc(C(=O)N(C)C)c3c2C(=O)N(c2ccc(-c4ccccc4CN4CC[C@@H](O)C4)cc2)CC3)cc1

pKi (Coagulation factor X [1]): 8.17
pKi (Prothrombin): 5.03
Ki (Trypsin): > 3000 nM
SMILES: COc1ccc(-n2nc(N)c3c2C(=O)N(c2ccc(-c4ccccc4CN4CC[C@@H](O)C4)cc2)CC3)cc1

pKi (Coagulation factor X [1]): 8.41
pKi (Prothrombin): 6.01
Ki (Trypsin): > 3000 nM
SMILES: CCOC(=O)c1nn(-c2ccc(OC)cc2)c2c1CCN(c1ccc(-c3ccccc3CN3CC[C@@H](O)C3)cc1)C2=O

pKi (Coagulation factor X [1]): 8.12
pKi (Prothrombin): < 4.70
Ki (Trypsin): > 3000 nM
SMILES: COc1ccc(-n2nc(C(=O)O)c3c2C(=O)N(c2ccc(-c4ccccc4CN4CC[C@@H](O)C4)cc2)CC3)cc1

pKi (Coagulation factor X [1]): 8.02
pKi (Prothrombin): 5.34
Ki (Trypsin): > 3000 nM
SMILES: COc1ccc(-n2nc(NC(=O)OC(C)(C)C)c3c2C(=O)N(c2ccc(-c4ccccc4CN4CC[C@@H](O)C4)cc2)CC3)cc1

pKi (Coagulation factor X [1]): 9.60
pKi (Prothrombin): 6.74
Ki (Trypsin): > 3000 nM
SMILES: COc1ccc(-n2nc(S(C)(=O)=O)c3c2C(=O)N(c2ccc(-c4ccccc4CN4CC[C@@H](O)C4)cc2)CC3)cc1

Second part, the compound before the results:

SMILES: COc1ccc(-n2nc(C(N)=O)c3c2C(=O)N(c2ccc(-c4ccccc4CN4CC[C@@H](O)C4)cc2)CC3)cc1
pKi (Coagulation factor X [1]): 10.15
pKi (Prothrombin): 6.85
Ki (Trypsin): > 3000 nM
clearance [2]: 0.32 L/h/kg
Vd [3]: 1.6 L/kg
half-life [4]: 5.6 h
bioavailability [5]: 100%
Papp [6]: 23 nm/s
pIC50 (Oryctolagus cuniculus): 6.92

SMILES: COc1ccc(-n2nc(C(F)(F)F)c3c2C(=O)N(c2ccc(N(C)C(C)=O)cc2)CC3)cc1
pKi (Coagulation factor X [1]): 9.30
pKi (Prothrombin): < 5.20

SMILES: COc1ccc(-n2nc(C(N)=O)c3c2C(=O)N(c2ccc(N(C)C(C)=O)cc2)CC3)cc1
pKi (Coagulation factor X [1]): 9.21
pKi (Prothrombin): 5.60
clearance [2]: 2.8 L/h/kg
Vd [3]: 1.7 L/kg
half-life [4]: 0.7 h
bioavailability [5]: 56%
Papp [6]: 25 nm/s
pKi (Coagulation factor X [7]): 8.59

SMILES: COc1ccc(-n2nc(C(F)(F)F)c3c2C(=O)N(c2ccc(N(C)C)cc2)CC3)cc1
pKi (Coagulation factor X [1]): 8.22
pKi (Prothrombin): < 4.87

SMILES: COc1ccc(-n2nc(C(F)(F)F)c3c2C(=O)N(c2ccc(N4CCCCC4)cc2)CC3)cc1
pKi (Coagulation factor X [1]): 8.68
pKi (Prothrombin): 5.41

SMILES: COc1ccc(-n2nc(C(F)(F)F)c3c2C(=O)N(c2ccc(N4CCCCCC4=O)cc2)CC3)cc1
pKi (Coagulation factor X [1]): 9.33
pKi (Prothrombin): 5.48

SMILES: CNCc1ccccc1-c1ccc(N2CCc3c(C(N)=O)nn(-c4ccc(OC)cc4)c3C2=O)cc1
pKi (Coagulation factor X [1]): 9.85
clearance [2]: 1.3 L/h/kg
Vd [3]: 7.4 L/kg
half-life [4]: 7.3 h
bioavailability [5]: 56%
Papp [6]: 17 nm/s
pIC50 (Oryctolagus cuniculus): 6.35
half-life [8]: > 1.67 h

SMILES: CCN(CC)Cc1ccccc1-c1ccc(N2CCc3c(C(N)=O)nn(-c4ccc(OC)cc4)c3C2=O)cc1
pKi (Coagulation factor X [1]): 10.10
clearance [2]: 2.4 L/h/kg
Vd [3]: 6.5 L/kg
half-life [4]: 3.7 h
bioavailability [5]: 20%
Papp [6]: 23 nm/s

SMILES: COc1ccc(-n2nc(C(N)=O)c3c2C(=O)N(c2ccc(-c4ccccc4CN4CCC(O)CC4)cc2)CC3)cc1
pKi (Coagulation factor X [1]): 9.54
clearance [2]: 0.1 L/h/kg
Vd [3]: 0.99 L/kg
half-life [4]: 4.3 h
bioavailability [5]: 55%
Papp [6]: 49 nm/s
pIC50 (Oryctolagus cuniculus): 6.74

SMILES: COc1ccc(-n2nc(C(N)=O)c3c2C(=O)N(c2ccc(-c4ccccc4CN(CCO)CCO)cc2)CC3)cc1
pKi (Coagulation factor X [1]): 9.44
clearance [2]: 0.5 L/h/kg
Vd [3]: 1.09 L/kg
half-life [4]: 1.8 h
bioavailability [5]: 15%
Papp [6]: 9 nm/s
